Experimental data from ChEMBL document CHEMBL3813601, “Structure-Based Inhibitor Design for Evaluation of a CYP3A4 Pharmacophore Model” (J Med Chem, 2016).

What was measured:
Format in all cases: ADME
Cytochrome P450 3A4 [1] = molecular target: T1, Cytochrome P450 3A4 (Homo sapiens, UniProt P08684); test: Binding affinity to C-terminal four-histidine tagged human CYP3A4delta3 to 24 residues expressed in Escherichia coli assessed as spectral dissociation constant by spectrophotometric method
Summary of the method: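 Equilibrium titration of CYP3A4 in 50 mM phosphate pH 7.4 with 20% glycerol and 1 mM DTT. Ligand added in small aliquots from DMSO stock, final DMSO <2%. Absorbance spectra recorded. Ks obtained from one- or two-site saturation fit of absorbance change versus ligand concentration.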

Cytochrome P450 3A4 [2] = molecular target: T1, Cytochrome P450 3A4; test: Binding affinity to C-terminal four-histidine tagged human CYP3A4delta3 to 24 residues expressed in Escherichia coli assessed as rate constant for first phase
Summary of the method: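 Stopped-flow mixing of 2 μM CYP3A4 with varied ligand concentrations, room temperature, 50 mM phosphate pH 7.4. Absorbance followed at 409–411 or 427–428 nm depending on ligand. Fast-phase rate constant taken at saturating ligand concentration.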

Cytochrome P450 3A4 [3] = molecular target: T1, Cytochrome P450 3A4; test: Binding affinity to C-terminal four-histidine tagged human CYP3A4delta3 to 24 residues expressed in Escherichia coli assessed as change in melting temperature at 10 uM by spectrophotometric method
Cytochrome P450 3A4 [4] = molecular target: T1, Cytochrome P450 3A4; test: Inhibition of C-terminal four-histidine tagged human CYP3A4delta3 to 24 residues expressed in Escherichia coli assessed as 7-benzyloxy-4-(trifluoromethyl)coumarin O-debenzylation pretreated 2 mins followed by NADPH addition by fluorometric method in presence of rat cytochrome P450 reductase
Summary of the method: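 Reconstituted system at room temperature in 100 mM phosphate pH 7.4 with catalase and superoxide dismutase (2 units/mL each). 1 μM CYP3A4 and 1 μM rat CPR preincubated 1 h at room temperature, then diluted 20-fold in assay buffer just before measurement. BFC (50 μM) and varying compound concentrations added 2 min before starting with 100 μM NADPH. O-debenzylation read fluorometrically; IC50 = half-maximal inactivation.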

T1 sequence (P08684 whole entry, the tested form may be a part): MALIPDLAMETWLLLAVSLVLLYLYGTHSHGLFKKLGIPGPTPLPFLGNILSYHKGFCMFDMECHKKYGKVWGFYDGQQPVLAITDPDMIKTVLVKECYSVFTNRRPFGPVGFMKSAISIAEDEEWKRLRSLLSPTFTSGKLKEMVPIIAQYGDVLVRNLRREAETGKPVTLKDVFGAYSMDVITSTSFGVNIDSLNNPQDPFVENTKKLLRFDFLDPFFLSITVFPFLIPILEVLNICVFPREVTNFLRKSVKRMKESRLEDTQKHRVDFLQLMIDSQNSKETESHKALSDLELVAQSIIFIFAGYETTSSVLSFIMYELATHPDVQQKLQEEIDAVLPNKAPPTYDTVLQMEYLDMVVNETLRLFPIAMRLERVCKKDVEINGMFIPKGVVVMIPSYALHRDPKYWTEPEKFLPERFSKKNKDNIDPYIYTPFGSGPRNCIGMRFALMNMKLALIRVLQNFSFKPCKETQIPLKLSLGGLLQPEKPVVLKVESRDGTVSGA

| SMILES | Kd (Cytochrome P450 3A4 [1]) [µM] | K (Cytochrome P450 3A4 [2]) [s⁻¹] | deltaTm (Cytochrome P450 3A4 [3]) [°C] | IC50 (Cytochrome P450 3A4 [4]) [µM] |
| --- | --- | --- | --- | --- |
| NCCc1cccnc1 | 2500 | 0.6 | -0.1 | 5000 |
| NCCCCCC(=O)NCc1cccnc1 | 10 | 0.8 | -0.2 | 1000 |
| c1ccncc1 [PYRIDINE] |  | 0.5 | 0 |  |

Second part, the compound after the results:

| Kd (Cytochrome P450 3A4 [1]) [µM] | K (Cytochrome P450 3A4 [2]) [s⁻¹] | deltaTm (Cytochrome P450 3A4 [3]) [°C] | IC50 (Cytochrome P450 3A4 [4]) [µM] | SMILES |
| --- | --- | --- | --- | --- |
| 10 | 4 | -2 | 30 | CC(C)(C)OC(=O)N[C@H](CSCCC(=O)NCc1cccnc1)CC1CCCCC1 |
| 0.5 | 8 | 0.2 | 0.21 | CC(C)(C)OC(=O)N[C@H](CSCCC(=O)NCc1cccnc1)Cc1c[nH]c2ccccc12 |
| 0.9 | 1.7 | -1 | 0.52 | CC(C)(C)OC(=O)N[C@H](CSCCC(=O)NCc1cccnc1)Cc1ccccc1 |
|  | 20 | -0.2 | 75 | CC(C)(C)OC(=O)NCCCCCC(=O)NCc1cccnc1 |
